Test results published in ChEMBL document CHEMBL2010663, “Iodine-catalyzed condensation of isatin with indoles: a facile synthesis of di(indolyl)indolin-2-ones and evaluation of their cytotoxicity” (Bioorg Med Chem Lett, 2012).
pIC50: −log10 of the molar value.

Key:
MDA-MB-231 = assay: Cytotoxicity against human MDA-MB-231 cells after 48 hrs by MTT assay; format: functional, cell-based; conditions: MDA-MB-231, 48 h
Outline: (§1)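 Cells seeded at 10,000 cells/100 μl in medium with 10% serum and left 24 h in a humid 5% CO2 chamber to adhere. Compounds were then added at a range of concentrations for 48 h. MTT (5 mg/mL stock in PBS, 10 μl per well) was added for 2 h.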

SK-N-SH = assay: Cytotoxicity against human SK-N-SH cells after 48 hrs by MTT assay; format: functional, cell-based; outline: as §1
A549 = assay: Cytotoxicity against human A549 cells after 48 hrs by MTT assay; format: functional, cell-based; conditions: A549, 48 h; outline: as §1
MRC5 = assay: Cytotoxicity against human MRC5 cells after 48 hrs by MTT assay; format: cell-based; conditions: MRC5, 48 h; outline: as §1

| Structure (SMILES) | pIC50 (MDA-MB-231) | pIC50 (SK-N-SH) | pIC50 (A549) | pIC50 (MRC5) |
| --- | --- | --- | --- | --- |
| O=C1Nc2ccccc2C1(c1c[nH]c2ccc(Cl)cc12)c1c[nH]c2ccc(Cl)cc12 | 5.00 | 5.88 | < 4.00 | < 4.00 |
| O=C1Nc2ccccc2C1(c1c[nH]c2ccc([N+](=O)[O-])cc12)c1c[nH]c2ccc([N+](=O)[O-])cc12 | 5.00 | 6.00 | 5.10 | < 4.00 |
| Cc1[nH]c2ccc([N+](=O)[O-])cc2c1C1(c2c(C)[nH]c3ccc([N+](=O)[O-])cc23)C(=O)Nc2ccccc21 | 4.00 | 6.03 | 6.05 | < 4.00 |
| N#Cc1ccc2[nH]cc(C3(c4c[nH]c5ccc(C#N)cc45)C(=O)Nc4ccccc43)c2c1 | 4.00 | 6.03 | 6.01 | < 4.00 |
| COC(=O)c1ccc2[nH]cc(C3(c4c[nH]c5ccc(C(=O)OC)cc45)C(=O)Nc4ccccc43)c2c1 | < 4.00 | 6.01 | 6.12 | < 4.00 |
| O=C1Nc2ccccc2C1(c1c(-c2ccccc2)[nH]c2ccccc12)c1c(-c2ccccc2)[nH]c2ccccc12 | < 4.00 | 5.02 | 5.05 | < 4.00 |
| Cc1[nH]c2ccc([N+](=O)[O-])cc2c1C1(c2c(C)[nH]c3ccc([N+](=O)[O-])cc23)C(=O)Nc2ccc(Cl)cc21 | 5.00 | 5.91 | 4.16 | < 4.00 |
| O=C1Nc2ccc(Cl)cc2C1(c1c(-c2ccccc2)[nH]c2ccccc12)c1c(-c2ccccc2)[nH]c2ccccc12 | < 4.00 | < 4.00 | < 4.00 | < 4.00 |
| COC(=O)c1ccc2[nH]cc(C3(c4c[nH]c5ccc(C(=O)OC)cc45)C(=O)Nc4ccc(Cl)cc43)c2c1 | 5.00 | 5.00 | 4.15 | < 4.00 |
| O=C1Nc2ccc(Cl)cc2C1(c1c[nH]c2ccc(Br)cc12)c1c[nH]c2ccc(Br)cc12 | < 4.00 | 5.98 | < 4.00 | < 4.00 |
| O=C1Nc2ccccc2C1(c1c[nH]c2ccc(Br)cc12)c1c[nH]c2ccc(Br)cc12 | 5.00 | 6.03 | 6.02 | < 4.00 |
| O=C1Nc2ccccc2C1(c1c[nH]c2ccccc12)c1c[nH]c2ccccc12 | < 4.00 | 6.05 | 5.91 | < 4.00 |
| Cc1[nH]c2ccccc2c1C1(c2c(C)[nH]c3ccccc23)C(=O)Nc2ccccc21 | < 4.00 | 6.01 | 6.04 | < 4.00 |
| Cn1cc(C2(c3cn(C)c4ccccc34)C(=O)Nc3ccccc32)c2ccccc21 | < 4.00 | 5.88 | < 4.00 | < 4.00 |
| COc1cccc2c1C(=O)c1c(O)c3c(c(O)c1C2=O)C[C@@](O)(C(=O)CO)C[C@@H]3O[C@H]1C[C@H](N)[C@H](O)[C@H](C)O1 [DOXORUBICIN] | 5.09 | 6.01 | 4.82 | 4.83 |
| c1ccc2[nH]ccc2c1 [INDOLE] | < 4.00 | 5.75 | < 4.00 | 4.81 |
| O=C1Nc2ccccc2C1=O [ISATIN] | < 4.00 | 5.01 | 4.87 | < 4.00 |
